Compounds with a hit are over-represented: about 1.9% of the library has one in this group of screens.
DAGLB inhibitor – diacylglycerol lipase beta (human) inhibition. inhibition, % at 5.17 µM. HEK293T DAGLB membrane lysate, EnzChek fluorogenic substrate. Q8NCG7. 0.059% of 340,000 active; in the data active = inhibition above about 34%
Target sequence (Q8NCG7 whole entry, looked up): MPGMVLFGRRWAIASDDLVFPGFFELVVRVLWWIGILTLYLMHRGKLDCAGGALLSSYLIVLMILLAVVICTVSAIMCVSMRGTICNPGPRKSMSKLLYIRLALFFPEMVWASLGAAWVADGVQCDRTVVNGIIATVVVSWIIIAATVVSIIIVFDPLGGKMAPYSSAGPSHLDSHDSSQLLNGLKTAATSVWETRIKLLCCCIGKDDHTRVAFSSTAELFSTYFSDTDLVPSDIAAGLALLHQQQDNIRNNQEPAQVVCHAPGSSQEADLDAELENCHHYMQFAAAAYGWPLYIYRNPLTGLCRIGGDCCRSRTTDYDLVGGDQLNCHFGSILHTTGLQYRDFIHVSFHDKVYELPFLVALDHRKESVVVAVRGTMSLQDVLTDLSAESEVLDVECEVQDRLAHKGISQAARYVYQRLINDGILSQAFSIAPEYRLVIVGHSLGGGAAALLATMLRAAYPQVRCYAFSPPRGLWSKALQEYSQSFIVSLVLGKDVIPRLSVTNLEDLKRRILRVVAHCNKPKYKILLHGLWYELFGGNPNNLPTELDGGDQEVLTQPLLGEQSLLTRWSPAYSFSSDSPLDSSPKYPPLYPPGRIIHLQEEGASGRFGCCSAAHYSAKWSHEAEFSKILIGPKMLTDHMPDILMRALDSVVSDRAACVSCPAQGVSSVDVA
TbMetRS inhib – Trypanosoma brucei MetRS inhibition | inhibition, % at 11.9 µM | purified T. brucei MetRS, ATP depletion, Kinase-Glo luminescence | 0.4% of 360,000 active;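 active = inhibition above a per-plate cutoff of the control wells' mean inhibition plus 3 SD, cut at about 5.5% in these data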
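System: purified T. brucei MetRS enzyme / Detection: Kinase-Glo luciferase luminescence reporting remaining unconsumed ATP / Medium: HEPES buffer with MgCl2, KCl, DTT, spermine, BSA, pyrophosphatase / Replication: singlicate, one well per compound / Evaluation: percent inhibition relative to median high and low control wells / Schedule: 2 h aminoacylation at 25 °C after 15 min preincubation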
PLCb3 inh – blocks human PLC-beta3 enzyme activity; Q01970; inhibition, % at 12.2 µM; 0.18% of 370,000 active; Purified PLC-beta3, fluorogenic substrate, fluorescence; in the data active = inhibition above about 11%
PLC-gamma1 inh – blocks human PLC-gamma1 enzyme activity. P19174. purified PLC-gamma1, fluorogenic substrate, fluorescence. inhibition, % at 12.2 µM. 0.84% of 370,000 active. AID 720700; in the data active = inhibition above about 9.5%
HGIII-sPLA2 inh – Blocks human group III sPLA2 activity | inhibition, % at 12.2 µM | Q9NZ20 | QFRET BODIPY PC-A2 liposome hydrolysis, fluorescence | AID 743126 | 0.56% of 370,000 active;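 active = inhibition above mean plus 3 SD of compounds lying within the high and low control bounds, cut at about 19% in these data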
Tb MetRS conf – confirmation of Trypanosoma brucei MetRS inhibitors | shares compounds with TbMetRS inhib | T. brucei MetRS enzyme, luminescence (ATP depletion) | inhibition, % at 11.9 µM | 93% of 1,400 active | AID 624412; in the data active = inhibition above about 7%
Jurkat cytotox – kills Jurkat cells in T. brucei MetRS counterscreen. shares compounds with TbMetRS inhib. Jurkat cells viability, ATP luminescence. inhibition, % at 8.3 µM. 12% of 1,400 active. AID 624413; in the data active = inhibition above about 15%
TbMetRS FP orth – T. brucei MetRS inhibition, orthogonal assay; shares compounds with TbMetRS inhib; purified T. brucei MetRS, fluorescence polarization; inhibition, % at 11.9 µM; 44% of 1,400 active; AID 651607; in the data active = inhibition above about 17%
Numbers stand for hits; 0 = inactive; - = no result given.

SMILES	DAGLB inhibitor	TbMetRS inhib	PLCb3 inh	PLC-gamma1 inh	HGIII-sPLA2 inh	Tb MetRS conf	Jurkat cytotox	TbMetRS FP orth
COC(=O)C1=C(C)N(Cc2ccc(C(F)(F)F)cc2)C(=NCc2ccccc2C(F)(F)F)NC1c1ccc(Cl)cc1 (stereo not given)	-	-	0	0	0	-	-	-
CCc1c(O)nc(SCC(=O)Nc2ccc(Br)cc2)n(-c2ccc(C)cc2)c1=O	0	6.4	0	0	0	22	0	0
Cc1nn(-c2ccccc2)c(C)c1/C=N/Nc1nc2ccccc2[nH]1	0	8.0	0	0	0	13.6	0	0
O=C(CCCSc1ccc(Cl)cc1)Nc1ccccc1O	0	18	-	-	-	38	0	24
CS(=O)(=O)N1CCN(c2ccccc2NC(=S)NC(=O)c2cccs2)CC1	0	0	0	0	0	-	-	-
Cc1cc(N2CCC(C)CC2)nc2ccccc12	-	-	0	0	0	-	-	-
COc1ccc(NC(=O)CN(C)C(=O)CCSc2ccc(F)cc2)cc1	0	8.7	0	0	0	32.7	0	0
C[C@@H]1CN(S(=O)(=O)C(C)(C)C)[C@H](CCO)/C1=C\CCO	-	-	0	0	0	-	-	-
CCN(CC)CCCNC(=O)CSc1nnc(-c2ccncc2)n1-c1ccc(OC)cc1	-	-	0	0	0	-	-	-
COc1cc(/C=N/Nc2nc3ccccc3[nH]2)ccc1O	0	7.9	0	0	0	14.7	0	31.6
NC(=O)Nc1cccc2ccccc12	0	0	0	0	0	-	-	-
CS(=O)(=O)c1ccc(Cl)c(NC(=O)c2ccc(-n3cncn3)c([N+](=O)[O-])c2)c1	0	57	0	0	0	81	0	67
CC(=O)NC12CC3CC(C1)CC(C(=O)N(C)CC(=O)Nc1ccccc1Cl)(C3)C2	0	0	0	0	0	-	-	-
Cc1cc(Cl)ccc1OCc1cn2cccnc2n1	0	11	0	0	0	21	0	0
Cc1nc2ccc(S(=O)(=O)NCC(=O)NCc3cccs3)cc2s1	-	-	0	0	0	-	-	-
O=C(NCc1nc2ccccc2[nH]1)C1=C[C@H](c2ccc(C(F)(F)F)cc2)C[C@H](OCCCCO)O1	0	31	0	0	0	69	0	38
Cc1[nH]c2ccccc2c1C(=O)C(=O)NCCc1ccc(S(N)(=O)=O)cc1	0	49.7	0	0	0	65.9	0	44.6
Cc1cccc(NC(=O)CCC(=O)N/N=C/c2ccc(O)cc2O)c1	0	54	0	0	0	81	0	46
CCOc1cc(/C=C2\SC(=S)N(NS(=O)(=O)c3ccc(C)cc3)C2=O)ccc1O	0	5.8	0	0	0	11	0	32
O=[N+]([O-])c1ccc(O)c(C=NNc2ccc(S(=O)(=O)O)cc2)c1	0	0	0	0	0	-	-	-
CN(C)CCOc1cc(Cl)cc(Cl)c1	0	0	0	0	0	-	-	-
O=C(NCc1nc2ccccc2[nH]1)C1=C[C@H](c2ccccc2)C[C@H](OCc2ccc(CO)cc2)O1	0	31	0	0	0	75	0	38
c1ccc2[nH]c(CCCCc3nc4ccccc4[nH]3)nc2c1	0	6.4	0	0	0	16	0	0
O=C(NCc1nc2ccccc2[nH]1)C1=C[C@H](c2coc3ccccc3c2=O)C[C@H](OCc2ccc(CO)cc2)O1	0	24	0	0	0	58	0	32
O=C(NCc1ccc2c(c1)OCO2)c1ccc(COc2cc(Cl)ccc2Cl)o1	0	8.1	0	0	0	15	0	0
SMILES	DAGLB inhibitor	TbMetRS inhib	PLCb3 inh	PLC-gamma1 inh	HGIII-sPLA2 inh	Tb MetRS conf	Jurkat cytotox	TbMetRS FP orth
COC(=O)c1cc(-c2ccc(Br)cc2)n[nH]1	0	10	0	0	0	28	0	0
O=C(O)c1cccc2c1C(=O)c1ccccc1-2	0	0	0	0	0	-	-	-
O=C(CCc1nc2ccccc2[nH]1)NCc1ccc2c(c1)OCO2	0	20	0	0	0	36	0	0
C=CCNC(=O)Nc1ccc2c(c1)[C@@]1(CC(=O)N(CC(C)C)C1c1ccccc1)C(=O)N2C (stereo not given in full)	-	-	0	0	0	-	-	-
COc1ccc(CNC(=O)CCC(=O)Nc2ccc(Cl)cc2)cc1	0	7.1	0	0	0	17	0	0
CCOC(=O)[C@@]12CN(C(=O)OC(C)(C)C)CC=C1N(Cc1ccc(OC)cc1)C(=O)[C@H]2CC(=O)NCc1cccc(C(F)(F)F)c1	-	-	0	0	0	-	-	-
O=c1c(Cc2ccc(Cl)cc2Cl)c(O)ccn1CCCN1CCOCC1	0	32	0	0	0	51	0	20
COc1cccc(-n2c(SC)nnc2-c2c[nH]c3ccccc23)c1	0	13	0	0	0	22	0	0
O=C1CC(SCc2nc3ccccc3[nH]2)C(=O)N1c1ccc(F)c(Cl)c1 (stereo not given)	0	28.8	0	0	0	21.4	0	0
Clc1ccc(-c2nnc(SCc3cccc4ccccc34)n2Cc2ccco2)cc1	-	-	0	0	0	-	-	-
Cn1nc(C(F)(F)F)c(-c2ccc(Br)cc2)c1NC(=O)Nc1ccc(F)cc1F	0	24.7	0	0	0	53.8	0	31.1
CC(C)C1C(=O)N(Cc2cn(CCC3OCCO3)nn2)CCS(=O)(=O)N1Cc1ccc(-c2ccccc2Cl)cc1 (stereo not given)	-	0	0	0	0	-	-	-
N#C/C(=N\Nc1cc(Cl)cc(Cl)c1)c1nnc2n1CCCCC2	0	24	0	0	0	40	0	26
CCc1ccccc1OCC(=O)Nc1cccc(S(=O)(=O)NC2=NCCCCC2)c1	0	20	0	0	0	40	0	18
Nc1nnc(CC(=O)N/N=C/c2ccc(-c3ccc(F)cc3)o2)s1	-	6.4	0	0	0	0	0	0
CCCCN1C[C@H](c2ccc(OC)cc2)[C@@H](CC(=O)Nc2ccc(Br)cc2)C1=O	0	45	0	0	0	68	0	34
COc1ccc(-c2cc(C(F)F)n3ncc(C(=O)N4CCc5ccccc54)c3n2)cc1	0	0	0	0	0	-	-	-
Cc1c(-c2ccccc2)nnn1-c1ccc(F)c(Cl)c1	-	-	0	0	0	-	-	-
Cc1cccc(OCCCC(=O)Nc2nc3ccccc3[nH]2)c1	0	63.1	0	0	0	67.2	0	46.0
COc1ccc2c(c1)[C@@]1(NCCc3c1[nH]c1ccc(OC)cc31)C(=O)N2C	-	-	0	0	0	-	-	-
CC(C)c1[nH]nc2c1C(c1cccc(C(F)(F)F)c1)NC2=O (stereo not given)	-	-	0	0	0	-	-	-
O=C(C(=O)N1CC=C(c2ccccc2)CC1)c1c[nH]c2ccccc12	0	7.4	0	0	0	16.5	0	0
C=CCN1C(C(=O)OC)CN(Cc2cn(CCC3OCCO3)nn2)CCS1(=O)=O (stereo not given)	-	-	0	0	0	-	-	-
CCOC(=O)[C@@]12CCCC3=C1N(CCC3)C(=O)[C@H]2CC(=O)N1CCCC1	-	-	0	0	0	-	-	-

Assay outcomes from PubChem BioAssay.
